The results in this text go back to ChEMBL document CHEMBL5154715, “Phenolic Lipids Derived from Cashew Nut Shell Liquid to Treat Metabolic Diseases” (J Med Chem, 2022).

A short description of data set [1]: Metabolic stability in C57BL/6 mouse liver microsomes assessed as half life. In kind it is ADME, Microsome. The settings on record: time 2 min.
Data set [2] can be described thus: Metabolic stability in C57BL/6 mouse liver microsomes assessed as parent compound remaining incubated for 120 mins. In kind it is ADME, Microsome. As to conditions: read-out: Stability. (In general: Liver microsomes are vesicles of endoplasmic reticulum, rich in cytochrome P450 enzymes.)
The target of data set [3] is T1, Peroxisome proliferator-activated receptor alpha (Homo sapiens) (UniProt Q07869).
T1 sequence (whole entry): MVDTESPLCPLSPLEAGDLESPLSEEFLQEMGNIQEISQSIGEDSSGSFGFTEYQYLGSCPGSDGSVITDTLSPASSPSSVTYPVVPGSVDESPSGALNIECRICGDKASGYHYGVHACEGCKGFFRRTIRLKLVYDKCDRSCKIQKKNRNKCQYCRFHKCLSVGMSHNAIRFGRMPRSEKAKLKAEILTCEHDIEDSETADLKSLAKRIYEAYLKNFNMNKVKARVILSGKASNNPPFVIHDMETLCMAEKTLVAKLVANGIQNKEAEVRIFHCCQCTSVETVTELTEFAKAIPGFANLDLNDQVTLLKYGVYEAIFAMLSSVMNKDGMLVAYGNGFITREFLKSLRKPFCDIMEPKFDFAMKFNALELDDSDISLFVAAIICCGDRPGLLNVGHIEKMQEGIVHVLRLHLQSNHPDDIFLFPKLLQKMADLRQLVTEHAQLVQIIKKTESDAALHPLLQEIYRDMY
Put plainly: Agonist activity at human PPARalpha transfected in HEK293 cells assessed as relative luciferase unit at 50 uM measured after 16 hrs by luciferase reporter gene assay. In kind it is cell-based. The settings on record: filed as agonist. The procedure, abridged: (§1)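 GAL4-hPPAR (α or γ) plus UAS-luciferase and β-galactosidase transiently co-transfected into HEK293 cells, then treated with 50 μM compound for 16 h. RLU = luciferase/β-galactosidase × time, vehicle (DMSO) set to 1. Mean ± SD, N = 3; one-way ANOVA with Holm–Šidák vs vehicle.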
Background: Reporter assays use an easily measured gene product as a stand-in for the process of interest.

Data set [4] concerns the target T2, Peroxisome proliferator-activated receptor gamma (Homo sapiens) (UniProt P37231).
T2 sequence (whole entry): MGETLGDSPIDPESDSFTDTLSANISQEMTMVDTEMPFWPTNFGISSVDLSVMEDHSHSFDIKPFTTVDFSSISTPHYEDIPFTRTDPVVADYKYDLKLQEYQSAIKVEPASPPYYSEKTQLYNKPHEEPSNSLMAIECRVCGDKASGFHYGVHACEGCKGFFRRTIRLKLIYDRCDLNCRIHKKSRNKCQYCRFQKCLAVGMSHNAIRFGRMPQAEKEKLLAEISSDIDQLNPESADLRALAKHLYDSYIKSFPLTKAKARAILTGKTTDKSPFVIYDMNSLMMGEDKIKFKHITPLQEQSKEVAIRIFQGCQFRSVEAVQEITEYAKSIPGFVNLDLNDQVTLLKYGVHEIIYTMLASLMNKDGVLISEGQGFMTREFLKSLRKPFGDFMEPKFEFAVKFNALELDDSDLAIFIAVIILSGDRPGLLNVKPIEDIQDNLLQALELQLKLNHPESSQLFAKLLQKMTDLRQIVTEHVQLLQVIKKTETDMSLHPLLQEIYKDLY
The data set can be described thus: Agonist activity at human PPARgamma transfected in HEK293 cells assessed as relative luciferase unit at 50 uM measured after 16 hrs by luciferase reporter gene assay. It is filed as cell-based. As to conditions: filed as agonist. The procedure, abridged: as §1

The target of data set [5] is T3, Peroxisome proliferator-activated receptor alpha (Homo sapiens, UniProt Q07869).
T3 sequence (Q07869 whole entry): T1 sequence (whole entry)
The data set can be described thus: Agonist activity at human PPARalpha expressed in HEK293 cells by luciferase/beta-galactosidase reporter gene assay. It is filed as cell-based. The gist of the method: (§2)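 HEK293 cells in charcoal-stripped FBS, calcium phosphate co-transfected with GAL4-hPPAR LBD fusion, UAS-luciferase and β-galactosidase. Ligand added 6–8 h post transfection, full dose–response, harvested 14–16 h later. Luciferase normalized to β-galactosidase.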

The target in data set [6] is T1, Peroxisome proliferator-activated receptor alpha (Homo sapiens). The data set can be described thus: Agonist activity at human PPARalpha expressed in HEK293 cells assessed as maximal activity by luciferase/beta-galactosidase reporter gene assay relative to GW7647. In kind it is cell-based. The procedure, abridged:
as §2

Data set [7] shares this target. Put plainly: Stabilization of human PPARalpha LBD assessed as change in melting temperature at 25 uM by thermal shift assay. The gist of the method:
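Purified hPPAR LBD at 1 mg/mL (∼25 μM) with ligand (α-LBD at 25 μM; γ- and δ-LBD at 50 μM). Static light scattering at 473 nm from 25 to 70 °C in 0.5 °C steps, 1 °C/min. Tm from four-parameter fit; ΔTm relative to DMSO; mean ± SEM, N = 3.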

Data set [8] deals with T4, Peroxisome proliferator-activated receptor delta (Homo sapiens) (UniProt Q03181).
T4 sequence (whole entry): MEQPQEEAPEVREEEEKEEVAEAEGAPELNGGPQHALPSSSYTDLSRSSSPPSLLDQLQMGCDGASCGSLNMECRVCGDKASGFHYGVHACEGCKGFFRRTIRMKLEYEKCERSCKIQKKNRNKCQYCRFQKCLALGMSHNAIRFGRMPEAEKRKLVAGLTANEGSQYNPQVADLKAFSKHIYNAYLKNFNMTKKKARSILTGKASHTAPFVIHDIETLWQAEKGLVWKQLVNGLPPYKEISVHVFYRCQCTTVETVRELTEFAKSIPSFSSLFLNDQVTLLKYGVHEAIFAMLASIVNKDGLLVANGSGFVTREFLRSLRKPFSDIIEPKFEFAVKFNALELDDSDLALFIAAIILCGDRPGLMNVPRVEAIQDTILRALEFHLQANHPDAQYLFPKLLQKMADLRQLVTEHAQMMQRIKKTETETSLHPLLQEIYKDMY

Data set [9] has as its target T2, Peroxisome proliferator-activated receptor gamma (Homo sapiens). The data set can be described thus: Stabilization of human PPARgamma LBD assessed as change in melting temperature at 50 uM by thermal shift assay.
For data set [10], the target named is T4, Peroxisome proliferator-activated receptor delta (Homo sapiens). Put plainly: Stabilization of human PPARdelta LBD assessed as change in melting temperature at 50 uM by thermal shift assay.

Calls of active or inactive are those of the source. The calls are words filed in the database; no cut-off is given here. Bounds are passed on as bounds.

In general, half-life refers to how long it takes for the measured level to halve. Broadly, the EC50 is the midpoint of the concentration-response curve. A higher EC50 goes with lower potency in that assay. By ΔTm is commonly meant the shift of the melting midpoint relative to a reference. Turning to `CCCCCCCCCCCCCCCc1cccc(OC(C)(C)C(=O)O)c1`, the half-life in [1] amounted to 6 h. Moreover, the remaining at 2 h in data set [2] amounted to 79%. Further, the result in [3] and in data set [4] was Active. Also, the EC50 was found to be 500 nM in data set [5] and 33000 nM in data set [8] (HEK293, filed as agonist). Further, the Emax in data set [6] came to 30%. The ΔTm in data set [7] is 10.8 °C; in data set [9], 6.3 °C; in data set [10], 11.3 °C.

Consider `CCCCCC/C=C\CCCCCCCc1cccc(OC(C)(C)C(=O)O)c1`, for which the half-life in data set [1] came out at 13.9 h. Further, in data set [2], the remaining at 2 h came out at 90%. Also, the outcome in [3] and in data set [4] was Active. Further, the concentration for a half-maximal effect (EC50) came to 700 nM in data set [5] and 21000 nM in [8] (HEK293, filed as agonist). The Emax in data set [6] (filed as agonist) is above 90%. Also, the ΔTm was found to be 3.8 °C in [7], 5.6 °C in [9] and 6.8 °C in [10].

`CCCCCCCCCCCCCCCc1cccc(OC(C)=O)c1C(=O)O`: the half-life in [1] was found to be 0.0333 h. Also, the remaining at 2 h in data set [2] is 0%. The result in data set [3] and in data set [4] was Active. Also, the EC50 in data set [5] was 2400 nM; in [8] (HEK293) it was above 50000 nM. Further, the Emax in data set [6] (filed as agonist) was above 90%. For the same compound, the values for the ΔTm in data set [7], in data set [9] and in [10] were 17.4 °C, 4.4 °C and 12 °C, respectively.
